ABHD5 PLIN5 PPI = inhibitors of human ABHD5-perilipin-5 interaction; Q00G26+Q8WTS1; Split G. princeps luciferase complementation, luminescence, 4 h; inhibition, % at 4 µM; hit rate 0.78% among 360,000; AID 602281;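 active = inhibition above the mean inhibition across every tested compound plus 3 SD, cut at about 22% in these data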;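 also: 0% = DMSO only wells and the 100% control is not disclosed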
Dynein transport = blocks dynein driven cargo transport along microtubules | 3617.4 mouse cells, GR-EGFP nuclear translocation imaging; test concentration mostly 20 µM; stimulated with dexamethasone, 1 µM; stronger effect = lower value | z-score, hits read low | hit rate 0.47% among 220,000 | AID 1381;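 active = plate z-score of nuclear minus cytoplasmic receptor signal below a set negative limit, without overly bright fluorescence or cell loss, cut at about -3.5 in these data, passing the limit was not always enough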;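 also: z-score of nuclear minus cytoplasmic ring GR-EGFP intensity difference per well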
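medium = tetracycline-free induction medium containing charcoal-stripped FBS | also added = 1.0 µM final dexamethasone stimulus | schedule = 48 h induction, 1 h compound, 30 min dex at 37 °C | technique = fixed, Hoechst-stained cells imaged at 10x for EGFP | measure = GR-EGFP nuclear translocation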
NOD2-RIPK2 inh = NOD2-RIPK2 protein interaction inhibition; CHO BLA complementation NOD2-RIPK2, CCF4 ratio; hit rate 0.38% among 360,000; inhibition, % at 4.98 µM; in the data active = inhibition above about 21%;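 also: 0% = vehicle only and 100% = reference blocker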
TLR9-MyD88 inh = TLR9-MyD88 interaction inhibition; hit rate 0.21% among 340,000; AID 504734; CHO BLA complementation TLR9-MyD88, CCF4 FRET ratio; inhibition, % at 4.98 µM; Q9NR96+Q99836;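 active = inhibition above the mean over all tested compounds plus 3 SD, cut at about 21% in these data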;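 also: 0% = DMSO only wells and 100% = clavulanate BLA inhibitor control wells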
Beta2AR agonist = human beta-2 adrenergic receptor agonism by FAP. AID 504454. hit rate 0.43% among 340,000. response, % (no concentration beside the values). P07550. Am2.2-beta2AR cells, FAP receptor internalization, flow cytometry;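 active = response above a set limit, near 3 SD of response in nonfluorescent compounds, cut at about 42% in these data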
TLR4 MyD88 comp = TLR4-MyD88 interaction inhibition in cells. O00206+Q99836. HeLa CL3-4 TLR4/MyD88 BLA complementation, FRET ratio. inhibition, % at 8.4 µM. hit rate 0.18% among 200,000; in the data active = inhibition above about 25%;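 also: 0% = vehicle and 100% = reference inhibitor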
ABHD5-PLIN5 conf = confirmation of human ABHD5-PLIN5 interaction inhibitors | shares compounds with ABHD5 PLIN5 PPI | biochemical ABHD5-PLIN5 interaction, luminescence | inhibition, % at 4 µM | hit rate 67% among 2,200; in the data active = inhibition above about 23%;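 also: 0% = DMSO vehicle wells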
HNF4 counter = counter-screen for ABHD5-PLIN5 inhibitors: HNF4 split-luciferase. AID 651674. hit rate 77% among 2,200. HNF4 dimerization, luminescence, biochemical. shares compounds with ABHD5 PLIN5 PPI. inhibition, % at 4 µM;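 active = mean inhibition across replicate wells exceeding the computed hit threshold, cut at about 13% in these data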;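 also: light from luciferase halves that rejoin when HNF4 fusion proteins dimerize; 0% = DMSO only wells and the 100% control is not given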
* hit, by the source's call; / = no result given. This is a sample that favours compounds with a hit; in the whole collection about 1.6% have one here.

SMILES	ABHD5 PLIN5 PPI	Dynein transport	NOD2-RIPK2 inh	TLR9-MyD88 inh	Beta2AR agonist	TLR4 MyD88 comp	ABHD5-PLIN5 conf	HNF4 counter
COc1cc(C=C2CCCC(=Cc3ccc(OCC4CO4)c(OC)c3)C2=O)ccc1OCC1CO1 (configuration not stated)	24*	/	2	2	/	/	37*	21*
CCN(CC)Cc1c(O)ccc2c1O/C(=C\C=C\c1ccccc1)C2=O	42*	-3.5	13	15	28	/	20	20*
CC1CN(Cc2c(O)ccc3c2oc(=O)c2ccccc23)CC(C)O1 (configuration not stated)	49*	1.6	-4	4	11	/	72*	44*
C=C1C(=O)[C@]23C[C@H]1CCC2[C@]1(C)C(=O)CC[C@@](C)(C(=O)O)C1C[C@@H]3O (some centres not stated)	46*	/	2	/	/	/	41*	100*
CC(=O)c1ccc2noc(-c3ccc(C)cc3)c2c1	29*	-1.8	-14	-6	4	1	14	22*
CCOC(=O)c1cc2c(=O)n3ccccc3nc2n(Cc2ccco2)c1=NC(=O)c1ccccc1OC	44*	-0.67	0	-3	14	6	20	73*
Cc1ccc(Cc2nc3ccccc3n2C(CCc2ccccc2)c2nc3ccccc3[nH]2)cc1 (configuration not stated)	-12	/	-5	/	/	/	/	/
Cc1cc2nc(-c3cccc(Br)c3)c(CC(C)(C)C)n2c(C)c1Br	-14	/	-5	/	/	/	/	/
O=C(Nc1cccc(C(F)(F)F)c1)/C(=C/c1ccco1)NC(=O)c1cccs1	30*	0.41	-15	9	-1	11	10	11
CC(=O)c1cccc(NC(=O)NC2CC(=O)N(c3ccc4c(c3)OCCO4)C2)c1 (configuration not stated)	-4	/	1	8	-3	/	/	/
O=C(O)CN1C(=O)C=CC1=O	66*	/	3	6	/	/	47*	104*
CC#CC[N+](C)(C)CCCCCCCCCCCC	27*	-0.046	0	2	11	0	13	0
CCOC(=O)c1c(-c2ccc(C)o2)csc1NC(=O)CSc1ncn[nH]1	44*	-0.14	-7	7	-1	-9	12	52*
CCOC(=O)c1cc2ccccc2n1C1CCN(CCc2ccccc2)CC1	-6	/	-7	/	/	/	/	/
O=C1CCN(Cc2ccc(O)cc2)CCN1[C@H](CO)c1ccccc1	47*	/	-4	3	0	/	4	15*
COc1ccc(NC(=O)c2cnc3ccccn3c2=O)c(OC)c1	-7	/	-1	5	-22	/	/	/
c1cnc(N2CCN(c3nc4ccccc4n4cnnc34)CC2)nc1	4	-0.55	-18	-1	-11	-3	/	/
CCc1nc2ccc(C(=O)NCCNC(C)=O)cn2c1N(C)Cc1ccc(OC)cc1	1	/	-10	/	/	/	/	/
Fc1ccc(C2CCNCC2COc2ccc3c(c2)OCO3)cc1 (configuration not stated)	7	/	-5	-1	12	/	/	/
COc1cc(OC)cc(C(=O)NCC(=O)Nc2ccc(-c3ccccc3)cc2)c1	-4	/	6	8	27	/	/	/
CN(c1cc(Cl)c2c(c1)OCO2)c1cc2c(c3c1ccn3C)C1CCC2C1 (configuration not stated)	-1	/	-5	/	/	/	/	/
CC(C)(C)NC(=O)C(c1ccc(C#N)cc1)n1c(=O)c(-c2ccco2)nc2ccccc21 (configuration not stated)	75*	/	6	/	/	/	77*	26*
CCCc1ccc(C2C3=C(CC(C)(C)CC3=O)NC3=C2C(=O)c2ccccc23)cc1 (configuration not stated)	42*	-0.34	1	-12	12	0	66*	75*
COc1ccc(/C=C/C(=O)c2c(O)ccc3c(C)cc(=O)oc23)cc1	47*	-2.5	0	3	5	3	65*	55*
Cc1cccn2c(=O)c3cc(C(=O)NC(C)C)c(=N)n(Cc4ccncc4)c3nc12	2	-0.11	-14	-11	-3	5	/	/
CNc1ccc(Br)cc(C(=O)/C=C/c2cc(OC)ccc2OC)c1=O	26*	-4.1*	6	9	10	4	63*	58*

Screening data from PubChem.
